# Test results published in ChEMBL document CHEMBL3739344, “A novel class of negative allosteric modulators of NMDA receptor function” (Bioorg Med Chem Lett, 2015).
# Active and inactive are the calls of the source. The rule behind the calls is not given here.
# Columns and labels:
# Primary neuron = assay: Neuroprotective activity in rat primary hippocampal neurons assessed as 100 uM NMDA and 30 uM glycine induced LDH release in media at 10 uM after 20 to 24 hrs by spectrophotometric analysis; type: functional, cell-based
# Method in brief: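 Rat hippocampal neurons were cultured 7–10 days in vitro at 37 °C. They were challenged for 1 h in Mg2+-free medium with 100 µM NMDA plus 30 µM glycine, then returned to normal medium. LDH in the supernatant was read spectrophotometrically 20–24 h later and expressed relative to vehicle-treated cells. Triplicates from 6 independent experiments.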
# [1] = target: Glutamate NMDA receptor; Grin1/Grin2a (Rattus norvegicus, UniProt P35439+Q00959); assay: Negative allosteric modulation of rat GluN1a/GluN2A receptor expressed in Xenopus laevis oocytes assessed as suppression of 100 uM glutamate and 30 uM glycine glycine induced-current by voltage clamp recording method; type: cell-based
# Method in brief: (§1)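 Rat GluN1-1a cRNA co-injected with GluN2A, 2B, 2C or 2D cRNA into Xenopus oocytes; expression 1–3 days at 16–19 °C. Two-electrode voltage clamp. Currents evoked by 100 µM glutamate plus 30 µM glycine, alone and then with rising inhibitor concentrations. […] 4–17 oocytes from ≥2 frogs.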
# [2] = Solubility of compound in TEVC electrophysiological solution at 3.25 to 100 uM by nephelometric method; type: physicochemical
# Method in brief: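 Nephelometry measuring forward light scattering of each compound at 3.25–100 µM in TEVC recording solution. Maximum solubility taken as the intersection point of a linear segmental regression. Mean of n = 2 in quadruplicate.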
# [3] = target: Glutamate NMDA receptor; Grin1/Grin2b (Rattus norvegicus, UniProt P35439+Q00960); assay: Negative allosteric modulation of rat GluN1a/GluN2B receptor expressed in Xenopus laevis oocytes assessed as suppression of 100 uM glutamate and 30 uM glycine induced-current by voltage clamp recording method; type: cell-based; method in brief: as §1
# [4] = target: T1, Ionotropic glutamate receptor NMDA 1/2D (Rattus norvegicus) (UniProt P35439+Q62645); assay: Negative allosteric modulation of rat GluN1a/GluN2D receptor expressed in Xenopus laevis oocytes assessed as suppression of 100 uM glutamate and 30 uM glycine induced-current at saturating compound level by voltage clamp recording method; type: cell-based; method in brief: as §1
# [5] = target: T2, Glutamate NMDA receptor; Grin1/Grin2c (Rattus norvegicus) (UniProt P35439+Q00961); assay: Negative allosteric modulation of rat GluN1a/GluN2C receptor expressed in Xenopus laevis oocytes assessed as suppression of 100 uM glutamate and 30 uM glycine induced-current at saturating compound level by voltage clamp recording method; type: cell-based; method in brief: as §1
# [6] = target: T3, Glutamate NMDA receptor; Grin1/Grin2b (Rattus norvegicus) (UniProt P35439+Q00960); assay: Negative allosteric modulation of rat GluN1a/GluN2B receptor expressed in Xenopus laevis oocytes assessed as suppression of 100 uM glutamate and 30 uM glycine induced-current at saturating compound level by voltage clamp recording method; type: cell-based; method in brief: as §1
# [7] = target: Glutamate NMDA receptor; Grin1/Grin2c (Rattus norvegicus, UniProt P35439+Q00961); assay: Negative allosteric modulation of rat GluN1a/GluN2C receptor expressed in Xenopus laevis oocytes assessed as suppression of 100 uM glutamate and 30 uM glycine induced-current by voltage clamp recording method; type: cell-based; method in brief: as §1
# [8] = target: T4, Glutamate NMDA receptor; Grin1/Grin2a (Rattus norvegicus) (UniProt P35439+Q00959); assay: Negative allosteric modulation of rat GluN1a/GluN2A receptor expressed in Xenopus laevis oocytes assessed as suppression of 100 uM glutamate and 30 uM glycine induced-current at saturating compound level by voltage clamp recording method; type: cell-based; method in brief: as §1
# [9] = target: Ionotropic glutamate receptor NMDA 1/2D (Rattus norvegicus, UniProt P35439+Q62645); assay: Negative allosteric modulation of rat GluN1a/GluN2D receptor expressed in Xenopus laevis oocytes assessed as suppression of 100 uM glutamate and 30 uM glycine induced-current by voltage clamp recording method; type: cell-based; method in brief: as §1
# Rattus norvegicus = species on record: Rattus norvegicus; assay: Selectivity ratio of IC50 for rat GluN1a/GluN2A receptor expressed in Xenopus laevis oocytes to IC50 for rat GluN1a/GluN2D receptor expressed in Xenopus laevis oocytes; type: cell-based
# [10] = target: T4, Glutamate NMDA receptor; Grin1/Grin2a (Rattus norvegicus); assay: Negative allosteric modulation of rat GluN1a/GluN2A receptor expressed in Xenopus laevis oocytes assessed as suppression of 100 uM glutamate and 30 uM glycine induced-current at 30 uM by voltage clamp recording method; type: cell-based
# [11] = target: T3, Glutamate NMDA receptor; Grin1/Grin2b (Rattus norvegicus); assay: Negative allosteric modulation of rat GluN1a/GluN2B receptor expressed in Xenopus laevis oocytes assessed as suppression of 100 uM glutamate and 30 uM glycine induced-current at 30 uM by voltage clamp recording method; type: cell-based
# [12] = target: T1, Ionotropic glutamate receptor NMDA 1/2D (Rattus norvegicus); assay: Negative allosteric modulation of rat GluN1a/GluN2D receptor expressed in Xenopus laevis oocytes assessed as suppression of 100 uM glutamate and 30 uM glycine at 30 uM glycine induced-current by voltage clamp recording method; type: cell-based
# [13] = target: T2, Glutamate NMDA receptor; Grin1/Grin2c (Rattus norvegicus); assay: Negative allosteric modulation of rat GluN1a/GluN2C receptor expressed in Xenopus laevis oocytes assessed as suppression of 100 uM glutamate and 30 uM glycine at 30 uM glycine induced-current by voltage clamp recording method; type: cell-based
Compound,Activity (Primary neuron),IC50 [1] [µM],solubility kinetic [2] [µM],IC50 [3] [µM],inhibition [4] [%],inhibition [5] [%],inhibition [6] [%],IC50 [7] [µM],inhibition [8] [%],IC50 [9] [µM],Ratio IC50 (Rattus norvegicus),inhibition [10] [%],inhibition [11] [%],inhibition [12] [%],inhibition [13] [%]
C[C@]12N[C@H](Cc3ccccc31)c1ccccc12,Active,,,,,,,,,,,,,,
COC(=O)c1c(NC(=O)CC2SC(N)=NC2=O)sc2c1CCCC2 (racemic),,3.4,57,4.2,86,88,86,1,81,1.1,,,,,
COC(=O)c1c(NC(=O)CC2SC(N)=NC2=O)sc2c1CCC(C)C2 (racemic),,0.7,20,0.6,94,95,74,0.3,80,0.3,,,,,
CCc1cc(C(=O)OC)c(NC(=O)CC2SC(N)=NC2=O)s1 (racemic),,4.8,,9.3,98,97,97,2.5,98,2.6,,,,,
CCOC(=O)c1c(NC(=O)CC2SC(=N)NC2=O)sc2c1CCC(F)(F)C2 (racemic),,5.2,35,8,65,75,74,1.4,84,1.5,,,,,
CCOC(=O)c1c(NC(=O)CC2SC(=N)NC2=O)sc2c1CCOC2 (racemic),,3,,5.6,41,59,69,2.9,74,2.1,,,,,
CCOC(=O)c1c(NC(=O)CC2SC(=N)NC2=O)sc2c1CCC(C)(C)C2 (racemic),,16.1,37,9.2,90,89,44,9.3,72,8.8,,,,,
CCc1c(C)sc(NC(=O)CC2SC(=N)NC2=O)c1C(=O)OC (racemic),,26.8,,43.8,82,85,77,6.7,79,9.1,,,,,
CCOC(=O)c1c(NC(=O)CC2SC(=N)NC2=O)sc2c1CCSC2 (racemic),,6.2,,12.2,84,88,78,0.8,82,0.8,7,,,,
CCOC(=O)c1c(NC(=O)CC2SC(=N)NC2=O)sc2c1CCC(CC)C2 (racemic),,3.4,73,2.2,73,80,59,0.9,58,1.5,,,,,
CCOC(=O)c1cc(C)sc1NC(=O)CC1SC(=N)NC1=O (racemic),,42.8,,44.9,99,98,91,11.2,93,12.3,,,,,
CCOC(=O)c1cc(CC)sc1NC(=O)CC1SC(=N)NC1=O (racemic),,6.2,,9.7,94,97,96,3.7,96,2.6,,,,,
N#Cc1c(NC(=O)CC2SC(=N)NC2=O)sc2c1CCCC2 (racemic),,,36,,63,59,,2.9,,4.3,,,,,
CCOC(=O)c1c(NC(=O)CC2SC(=N)NC2=O)sc2c1CCCC2 (racemic),,2.3,54,4.2,41,53,35,1.2,61,0.6,,,,,
COC(=O)c1ccsc1NC(=O)CC1SC(=N)NC1=O (racemic),,,,,99,100,,41,,43.3,,< 25,< 25,,
COC(=O)c1c(NC(=O)CC2SC(=N)NC2=O)sc(C)c1C (racemic),,22.3,,28.2,94,88,63,9.7,88,10.4,,,,,
CCOC(=O)c1c(NC(=O)CC2SC(=N)NC2=O)sc(C)c1C (racemic),,30.2,,,81,77,,8.1,80,13,,,< 25,,
CCOC(=O)c1c(NC(=O)CC2NC(=O)NC2=O)sc2c1CCCC2 (racemic),,,,,,,,,,,,< 25,< 25,< 25,< 25
CCOC(=O)c1c(NC(=O)CC2S/C(=N\C)N(C)C2=O)sc2c1CCCC2 (racemic),,,,,,,,,,,,< 25,< 25,< 25,< 25
CCOC(=O)c1c(NC(=O)CC2SC(=O)NC2=O)sc2c1CCC2 (racemic),,,,,,,,,,,,< 25,< 25,< 25,< 25
CCOC(=O)c1c(NC(=O)CC2SC(=O)NC2=O)sc2c1CCCC2 (racemic),,,,,,,,,,,,< 25,< 25,< 25,< 25
COC(=O)c1c(NC(=O)CC2SC(N)=NC2=O)sc2c1CCC(C(C)(C)C)C2 (racemic),,,,,,,,,,,,< 25,< 25,< 25,< 25
N=C1NC(=O)C(CC(=O)Nc2sc3c(c2C(=O)O)CCCC3)S1 (racemic),,,,,,,,,,,,< 25,< 25,< 25,< 25
